Reference: ChEMBL document CHEMBL1123247, “Nucleoside conjugates. 7. Synthesis and antitumor activity of 1-beta-D-arabinofuranosylcytosine conjugates of ether lipids” (J Med Chem, 1986)
Several values for one entry are separate records, joined by “and”; a condition that tells them apart may be missing. Equal entries are not always repeated.

Key:
L1210 [1] = test: Antitumor activity was determined against the ip implanted L1210 leukemia in mice by percent median survival rate (treated/control) at 32 and 66 mg/kg (treatment of 1-5qd schedule) dosage; Range is 11.0/8.0; format: functional, Mus musculus; details: route intraperitoneal
How it was run: (§1)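 DBA/2J mice, 23-28 g, in groups of 6, were inoculated ip with 1×10^6 L1210 cells on day 0. Dosing was ip starting 24 h later on the stated daily schedules. Conjugates were given as sonicated solutions and reference prodrugs as suspensions in 0.9% NaCl with 0.5% Tween-80. Mice were observed daily until death or 45 days. Median survival T/C was calculated from survivors per NCI protocols.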

L1210 [2] = test: Antitumor activity was determined against the ip implanted L1210 leukemia in mice by range in survival days at 128 and 262 mg/kg (treatment of 1qd schedule) dosage; Range is 7-8; format: functional, Mus musculus; details: route intraperitoneal; how it was run: as §1
L1210 [3] = test: Antitumor activity was determined against the ip implanted L1210 leukemia in mice by range in survival days at 32 and 66 mg/kg (treatment of 1-5qd schedule) dosage; Range is 10-12; format: functional, Mus musculus; details: route intraperitoneal; how it was run: as §1
L1210 [4] = test: Antitumor activity against the ip implanted L1210 leukemia in mice expressed as optimal dose (1-5qd treatment schedule) required to produce greatest increase in life span was determined; format: functional, Mus musculus
How it was run: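 DBA/2J mice, groups of 6 (23-28 g), were inoculated ip with 1 × 10^6 L1210 cells on day 0. Dosing was ip from 24 h, in 0.9% NaCl with 0.5% Tween-80 (sonicated solution or suspension). Mice were observed daily until death or day 45. Median survival T/C followed NCI protocols, and ILS = (T/C − 1) × 100. Active range means doses giving ILS ≥25%; optimal dose means greatest ILS.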

L1210 [5] = test: Antitumor activity was determined against the ip implanted L1210 leukemia in mice by change in […] at 128 and 262 mg/kg (treatment of 1qd schedule) dosage; format: functional, Mus musculus; details: route intraperitoneal
How it was run: (§2)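 DBA/2J mice, 6 per group (wt 23-28 g), inoculated ip with 1×10^6 L1210 cells on day 0. Treatment was given ip in 0.9% NaCl with 0.5% Tween-80, starting 24 h later. Weight change was taken on day 8. Mice were observed daily until death or 45 days. Median survival T/C and %ILS = (T/C − 1) × 100 came from survivors per NCI protocols, and 45-day survivors were counted.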

L1210 [6] = test: Antitumor activity was determined against the ip implanted L1210 leukemia in mice by change in […] at 32 and 66 mg/kg (treatment of 1-5qd schedule) dosage; format: functional, Mus musculus; details: route intraperitoneal; how it was run: as §2
L1210 [7] = test: Antitumor activity was determined against the ip implanted L1210 leukemia in mice by 45-day survivors in mice at 128 and 262 mg/kg (treatment of 1qd schedule) dosage; format: functional, Mus musculus; details: route intraperitoneal
How it was run: (§3)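 DBA/2J mice in groups of 6 (wt 23-28 g) were inoculated ip with 1×10^6 L1210 cells on day 0. Dosing was ip from 24 h, in 0.9% NaCl with 0.5% Tween-80 (conjugates sonicated), across a range of doses. Mice were observed daily until death or 45 days. Median T/C was computed from survivors per NCI protocols, and ILS = (T/C − 1)×100.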

L1210 [8] = test: Antitumor activity was determined against the ip implanted L1210 leukemia in mice by 45-day survivors in mice at 32 and 66 mg/kg (treatment of 1-5qd schedule) dosage; format: functional, Mus musculus; details: route intraperitoneal; how it was run: as §3
L1210 [9] = test: Antitumor activity was determined against the ip implanted L1210 leukemia in mice by percent increase in life span at 32 and 66 mg/kg (treatment of 1-5qd schedule) dosage; format: functional, Mus musculus; details: route intraperitoneal; how it was run: as §3
L1210 [10] = test: Antitumor activity was determined against the ip implanted L1210 leukemia in mice by percent increase in life span at 128 and 262 mg/kg (treatment of 1qd schedule) dosage; format: functional, Mus musculus; details: route intraperitoneal; how it was run: as §3
L1210 [11] = test: Antitumor activity was determined against the ip implanted L1210 leukemia in mice by median survival time at 128 and 262 mg/kg (treatment of 1qd schedule) dosage; 8.0/8.0; details: route intraperitoneal
AMML = test: Compound was tested for the inhibition of AMML (acute myelomonocytic leukemia); format: functional, cell-based; details: Homo sapiens
How it was run: (§4)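 Human leukemia and solid tumor cells in culture were exposed to compound for 48 h. Viability was scored by trypan blue dye exclusion. IC50 (50% inhibition) was estimated from response curves of three separate experiments.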

CML/BC = test: Compound was tested for the inhibition of CML/BC(chronic myeloid leukemia, blast crisis); format: functional, cell-based; details: Homo sapiens; how it was run: as §4
Glioblastoma cell line = test: Compound was tested for the inhibition of glioblastoma; format: functional, cell-based; details: Homo sapiens; how it was run: as §4
HL-60 = test: Compound was tested for the inhibition of human HL60 Leukemia; format: functional, cell-based; how it was run: as §4
NSCLC = test: Compound was tested for the inhibition of non- small cell lung cancer; format: functional, cell-based; details: Homo sapiens; how it was run: as §4
[12] = system: Small cell lung cancer cell line; test: Compound was tested for the inhibition of small cell lung cancer; format: functional, cell-based; details: Homo sapiens; how it was run: as §4

How did the median survival time (L1210 [1]) turn out when `CCCCCCCCCCCCCCCCCCOCC(COP(=O)(O)O)OC(=O)CCCCCCCCCCCCCCC.Nc1ccn([C@@H]2O[C@H](COP(=O)(O)O)[C@@H](O)[C@@H]2O)c(=O)n1` (racemic) was run?
Its median survival time is 11 days.

And the Range (L1210 [2])?
Its Range is 7.

And the Range (L1210 [3])?
The Range was 10.

And the Optimal dose (L1210 [4])?
Its Optimal dose is 32 mg and 66 mg.

What about the Weight change (L1210 [5]) of the same compound?
Its Weight change is 3.2 g mouse-1.

What about the Weight change (L1210 [6]) of the same compound?
Its Weight change is 3.5 g mouse-1.

And the Survivors (L1210 [7])?
The Survivors was 0.

What about the Survivors (L1210 [8]) of the same compound?
The Survivors was 0.

What about the ILS (L1210 [9]) of the same compound?
The ILS was 38.

What about the ILS (L1210 [10]) of the same compound?
Its ILS is 0.

What about the median survival time (L1210 [11]) of the same compound?
Its median survival time is 8 days.

`CCCCCCCCCCCCCCCCCCOCC(COP(=O)([O-])OCC[N+](C)(C)C)OC.Nc1ccn([C@@H]2O[C@H](CO)[C@@H](O)[C@@H]2O)c(=O)n1` (configuration not stated) was tested. Which IC50 (AMML) did it give?
The IC50 was 1.35 µM.

And the IC50 (CML/BC)?
The IC50 was 0.25 µM.

And the IC50 (Glioblastoma cell line)?
The IC50 was 27 µM.

And the IC50 (HL-60)?
Its IC50 is 0.26 µM.

What about the IC50 (NSCLC) of the same compound?
The IC50 was 34 µM.

And the IC50 [12]?
Its IC50 is 38 µM.
